TRPC6 inh = blocks the mouse TRPC6 cation channel | B-score at 10 µM | HEK293-TRPC6, membrane potential dye, ACh-evoked depolarization; stronger effect = lower value | Q61143 | hit rate 1.1% among 310,000;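 active = B-score under library mean minus 3 SD, initial fluorescence not abnormally high, positive integrated signal ratio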;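 note: B-score derived from integrated fluorescence ratio over the kinetic read; more negative B-score means stronger inhibition of depolarization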
TRPC4 agonist = TRPC4 (mouse) channel activation; AID 2237; Q9QUQ5; B-score at 10 µM; hit rate 0.49% among 310,000; HEK293 TRPC4beta/mu-opioid, Fluo4 calcium fluorescence; stronger effect = higher value;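 active = B-score above 5 SD of library B-scores, and initial fluorescence ratio not above library mean plus 5 SD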;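 note: positive B-score marks a calcium rise read as TRPC4 activation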
Target sequence (Q9QUQ5 whole entry, looked up): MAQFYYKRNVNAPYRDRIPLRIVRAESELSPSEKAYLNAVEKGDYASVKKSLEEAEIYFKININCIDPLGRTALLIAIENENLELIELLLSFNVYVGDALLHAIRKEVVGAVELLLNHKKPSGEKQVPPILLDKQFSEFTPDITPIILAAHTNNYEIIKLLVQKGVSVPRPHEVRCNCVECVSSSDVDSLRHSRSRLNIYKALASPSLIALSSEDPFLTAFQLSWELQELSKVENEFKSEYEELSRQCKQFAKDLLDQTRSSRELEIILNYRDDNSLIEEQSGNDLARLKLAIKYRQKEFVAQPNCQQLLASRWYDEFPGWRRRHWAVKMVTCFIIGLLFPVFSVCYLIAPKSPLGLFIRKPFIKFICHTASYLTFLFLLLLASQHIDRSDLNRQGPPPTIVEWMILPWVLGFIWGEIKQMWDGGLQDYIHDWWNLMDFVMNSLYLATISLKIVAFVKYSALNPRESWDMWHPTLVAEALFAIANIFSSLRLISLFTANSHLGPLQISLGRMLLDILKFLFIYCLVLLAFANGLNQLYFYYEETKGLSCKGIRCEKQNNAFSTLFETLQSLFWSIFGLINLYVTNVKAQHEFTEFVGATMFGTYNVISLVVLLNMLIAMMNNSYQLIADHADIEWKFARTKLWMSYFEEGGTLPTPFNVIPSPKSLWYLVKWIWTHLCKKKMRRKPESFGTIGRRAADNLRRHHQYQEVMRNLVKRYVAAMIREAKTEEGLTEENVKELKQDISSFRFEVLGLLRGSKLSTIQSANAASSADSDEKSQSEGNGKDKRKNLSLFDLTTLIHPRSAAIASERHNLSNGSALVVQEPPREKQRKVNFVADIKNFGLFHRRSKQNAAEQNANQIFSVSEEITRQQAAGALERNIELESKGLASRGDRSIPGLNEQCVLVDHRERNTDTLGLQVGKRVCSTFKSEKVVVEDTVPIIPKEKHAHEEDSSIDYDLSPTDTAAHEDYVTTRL
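System: HEK293 cells stably co-expressing mouse TRPC4beta and mu-opioid receptor; Schedule: Fluo4 dye loading 45 min at room temperature, 110 s recording; Detection: Fluo4 fluorescence, kinetic; Evaluation: B-scored integrated calcium fluorescence ratio; Controls: buffer (low) and maximal DAMGO (high).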
TRPC4 potent = allosterically enhances the mouse TRPC4 cation channel. Q9QUQ5. HEK293 TRPC4beta/mu-opioid, DAMGO EC20, Fluo-4 Ca2+ flux; stronger effect = higher value. B-score at 10 µM. hit rate 0.42% among 310,000. AID 2227;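 active = B-score of calcium response area above 5 SD of library B-scores, with initial fluorescence ratio within 5 SD of library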;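 note: B-score of integrated fluorescence ratio over time as area under calcium response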
TRPC6 act = mouse TRPC6 channel activation; HEK293-TRPC6 membrane potential dye fluorescence; stronger effect = higher value; B-score at 10 µM; hit rate 0.13% among 310,000; AID 2550;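 active = B-score of the integrated fluorescence ratio above library mean plus 3 SD, and starting fluorescence ratio within library mean plus 5 SD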;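 note: higher score means more depolarization so channel activation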
TRPC4 block = blocks the mouse TRPC4 cation channel; Q9QUQ5; HEK293 TRPC4beta/mu-opioid, DAMGO-evoked Fluo4 calcium flux; stronger effect = lower value; B-score at 10 µM; hit rate 0.39% among 300,000; AID 2247;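 active = B-score over 3 SD under the library average, no early fluorescence shift, positive overall ratio signal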
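Signal: kinetic Fluo4 fluorescence imaging of calcium influx. Material: stable TRPC4beta/mu-opioid receptor HEK293 cells. Probe or stimulus: DAMGO in two steps, submaximal then maximal.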
TRPC4 spec 2 = mouse TRPC4 off-target activity of TRPC6 inhibitors, second screen; shares compounds with TRPC6 inh; HEK293 TRPC4/MOR, membrane potential dye fluorescence; channel activated by saturating DAMGO dose; inhibition, % at 10 µM; hit rate 42% among 920; AID 2776;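 active = compounds whose fluorescence signal differed from control wells by over 3 SD, either direction, in both duplicate plates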
TRPC4 spec = tests whether TRPC6 inhibitors also affect mouse TRPC4; activity change, negative = inhibition, % at 10 µM; hit rate 61% among 920; AID 2777; HEK293 TRPC4/mu-opioid, membrane potential fluorescence; shares compounds with TRPC6 inh;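 active = rise or fall in signal beyond 3 SD of buffer-only wells in both replicate plates, either sign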;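 note: integrated kinetic ratio of fluorescence range over baseline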
HEK293 MPD ctr 2-1 = second check of TRPC6 inhibitor effects in parental HEK293 cells | shares compounds with TRPC6 inh | parental HEK293 membrane potential dye fluorescence; maximal acetylcholine challenge after compound addition | signal change vs control, % at 10 µM | hit rate 31% among 920 | AID 2779;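 active = membrane potential signal moving either way by over 3 SD of the maximum-effect control, in both duplicate plates, meaning non-specific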
HEK293 MPD ctr-1 = checks TRPC6 inhibitor effects in parental HEK293 cells | shares compounds with TRPC6 inh | parental HEK293 membrane potential dye fluorescence | membrane potential signal change, % at 10 µM | hit rate 60% among 920;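 active = membrane potential signal shifting up or down by more than 3 SD of buffer-only wells, on both duplicate plates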
HEK293 MPD ctr-2 = checks TRPC6 modulator effects in parental HEK293 cells; shares compounds with TRPC6 inh; membrane potential dye fluorescence; membrane potential signal change, % at 10 µM; hit rate 51% among 2,400;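 active = membrane potential signal moves up or down beyond 5 SD from buffer-only wells, on both duplicate plates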
HEK293 MPD ctr 2-2 = parental HEK293 nonspecific activity of TRPC6 modulators, second screen; shares compounds with TRPC6 inh; membrane potential dye fluorescence; after compound, maximal acetylcholine stimulation; inhibition, % at 10 µM; hit rate 14% among 2,400; AID 488926;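 active = membrane potential signal drops by more than 5 SD from the mean control signal, in both duplicate plates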;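 note: plate controls were acetylcholine ECmax control wells for no effect and buffer only wells for full effect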
TRPC4 ctr mod = tests whether TRPC6 modulators also affect mouse TRPC4 | HEK293 TRPC4/mu-opioid, membrane potential fluorescence | AID 488927 | hit rate 69% among 2,400 | percent change from control (negative = decrease, positive = increase), % at 10 µM | shares compounds with TRPC6 inh;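 active = membrane potential signal moved up or down beyond 5 SD of buffer control wells, in both duplicate plates, actives on both sides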;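 note: plate controls were assay buffer wells for no effect and DAMGO maximal-effect wells for full effect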
TRPC4 ctr inh 2 = second selectivity test of TRPC6 modulators against mouse TRPC4. shares compounds with TRPC6 inh. HEK293 TRPC4/mu-opioid, membrane potential dye fluorescence; stimulated with maximal-effect DAMGO. inhibition, % at 10 µM. hit rate 55% among 2,400. AID 488928;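 active = drop in membrane potential signal beyond 5 SD of the control wells in both duplicate plates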;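 note: TRPC4 counter screen for TRPC6 hits run under conditions tuned for TRPC6 not TRPC4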
TRPC6 block conf = confirmation of mouse TRPC6 inhibitors; shares compounds with TRPC6 inh; inhibition, % at 10 µM; HEK293-TRPC6, membrane potential dye, ACh-evoked depolarization; hit rate 43% among 3,300;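 active = fluorescence ratio falls more than 5 SD below the full-stimulation control mean, in both duplicate runs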;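 note: integrated fluorescence ratio of peak minus minimum over baseline after agonist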
TRPC6 act confirm = mouse TRPC6 activator confirmation | shares compounds with TRPC6 inh | HEK293-TRPC6 membrane potential dye fluorescence, FDSS | activation, % at 10 µM | hit rate 11% among 2,800 | AID 488961;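 active = ratio signal rise beyond 5 SD above unstimulated control wells' mean, seen in both duplicate runs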;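 note: plate controls were buffer EC0 wells for no effect and acetylcholine ECmax response for full effect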
Numbers without * were called inactive; i = inactive; · = no result shown. An excerpt weighted towards active compounds, which were near 2.3% of everything screened.

SMILES	TRPC6 inh	TRPC4 agonist	TRPC4 potent	TRPC6 act	TRPC4 block	TRPC6 block conf	TRPC6 act confirm	others
CCc1nc(CN2CCN(c3cc(C(F)(F)F)ccn3)CC2)c(C)[nH]1	i	i	i	i	i	·	·
CCC(=O)c1ccc(N2CCN(C(=O)c3ccccc3F)CC2)c(F)c1	i	i	i	i	i	·	·
CCOC(=O)c1cn(CC)c2ccc(Br)cc2c1=O	-6*	i	i	i	i	i	i	HEK293 MPD ctr-2=-106%*;HEK293 MPD ctr 2-2=i;TRPC4 ctr mod=-16%*;TRPC4 ctr inh 2=i
CCN(CC)CCNC(=O)Cn1nc(Cc2ccccc2)c2ccccc2c1=O	i	i	i	i	i	·	·
COc1ccc(-c2cnc(NCc3cc4c(cc3[N+](=O)[O-])OCO4)n2C)cc1	-5.6*	i	i	i	i	i	i	HEK293 MPD ctr-2=i;HEK293 MPD ctr 2-2=i;TRPC4 ctr mod=i;TRPC4 ctr inh 2=44%*
O=C(OCC(=O)N1CCCc2ccccc21)c1ccc(C(F)(F)F)cc1	i	i	i	i	i	·	·
NCCOc1ccccc1-c1ccccc1	i	i	i	i	i	·	·
CCN1CCN(c2nc3c(C)cccn3c(=O)c2/C=C(\C#N)S(=O)(=O)c2ccc(C)cc2)CC1	-5.1*	i	i	i	i	i	i	HEK293 MPD ctr-2=-77%*;HEK293 MPD ctr 2-2=i;TRPC4 ctr mod=-22%*;TRPC4 ctr inh 2=96%*
COCCNC(=S)Nc1ccc2[nH]c(=O)[nH]c2c1	i	i	i	i	i	·	·

Screening results from PubChem BioAssay.
